From PubChem BioAssay
Sampled rows, rich in hits. Any-hit rate of the full collection: about 2.3%.
V1R ag counter: activates human V1a receptor in oxytocin agonist counter-screen. P37288. CHO-V1R cells, Fluo-8 calcium fluorescence, agonist mode; 0% DMSO, 100% 3 nM vasopressin. activation, % at 3 µM. 320,000 tested, 0.25% active;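 active means activation above the mean activation of all tested compounds plus 3 SD, per screening run, cut at about 20% in these data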;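 further: signal is peak over basal fluorescence ratio across a 100 second FLIPR read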
TAAR1 ag: agonists of human TAAR1. activation, % at 3 µM. Q96RJ0. CHO RD-HGA16 TAAR1, Fluo-8 calcium fluorescence; vehicle wells 0%, saturating PEA agonist 100%. AID 624467. 360,000 tested, 0.99% active;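 active means activation above the mean activation of all test compounds in the run plus 3 SD, cut at about 38% in these data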
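Repeats: no replicates (n 1) | Material: CHO-derived RD-HGA16 cells with stable Gα16 and human TAAR1 | Technique: Kinetic Fluo-8 calcium fluorescence | Schedule: 17-24 h seeding, 75 min 37 °C dye, 30 min RT | Evaluation: % activation from peak over basal fluorescence ratio, DMSO-to-PEA scaled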
OXTR agonist: human OXTR agonism | activation, % at 3 µM | AID 2435 | CHO-OTR cells, Fluo-8 calcium fluorescence; normalized: DMSO 0%, oxytocin 100% | 320,000 tested, 0.32% active;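 active means activation above the mean of all tested compounds plus 3 SD, cutoff set per screening run, cut at about 20% in these data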;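 further: peak over basal fluorescence ratio from a 100 s FLIPR kinetic read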
Target sequence (P30559 whole entry, looked up): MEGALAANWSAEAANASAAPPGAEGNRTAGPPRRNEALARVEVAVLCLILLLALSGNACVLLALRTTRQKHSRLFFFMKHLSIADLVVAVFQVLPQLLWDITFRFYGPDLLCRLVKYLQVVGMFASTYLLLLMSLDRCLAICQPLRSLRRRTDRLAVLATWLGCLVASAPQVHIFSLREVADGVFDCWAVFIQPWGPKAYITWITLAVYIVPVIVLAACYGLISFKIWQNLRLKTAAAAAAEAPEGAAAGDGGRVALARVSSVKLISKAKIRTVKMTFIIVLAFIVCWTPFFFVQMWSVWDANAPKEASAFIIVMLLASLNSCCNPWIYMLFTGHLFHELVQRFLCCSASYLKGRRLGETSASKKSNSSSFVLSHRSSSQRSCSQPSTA
TAAR1 antag: antagonists of human TAAR1; Q96RJ0; CHO RD-HGA16 TAAR1, Fluo-8 calcium fluorescence, antagonist; inhibition, % at 3 µM; 360,000 tested, 1.5% active;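 active means inhibition above a per-plate cutoff, the mean inhibition of test compounds on that plate plus 3 SD, cut at about 49% in these data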;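 further: 0% = DMSO plus EC80 beta-PEA response and 100% = DMSO alone without agonist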
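Material: RD-HGA16 CHO cells with stable hTAAR1 and Gα16; Dosing: single nominal final test compound concentration of 3 µM; Schedule: seeding 17-24 h prior, 75-min 37 °C, 30-min RT dye loading; Detection: kinetic Fluo-8 calcium fluorescence measurement; Measure: % inhibition from peak post-agonist over basal fluorescence ratio; Benchmarks: vehicle and agonist controls.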
OXTR potentiate: potentiators of human oxytocin receptor | P30559 | 320,000 tested, 0.061% active | CHO-OTR cells, Fluo-8 calcium fluorescence, potentiator mode; 0% = oxytocin EC15, 100% = EC100 | activation, % at 3 µM;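 active means activation above that plate's cutoff, the mean activation of tested compounds plus 3 SD, cut at about 6.6% in these data, passing the limit was not always enough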;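 further: 100% uses oxytocin at 75 nM as the full agonist control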
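Measured by – Fluo-8 calcium dye fluorescence · Test system – human OTR in CHO cells · Dosing – one concentration, 3.0 µM compound · Controls – EC15 oxytocin alone as 0%, 75 nM oxytocin as 100% · Evaluation – normalized max/min fluorescence ratio, % activation · Timing – 6 min pre-incubation, 100 s read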
TAAR1 ag conf: human TAAR1 agonism, confirmed | shares compounds with TAAR1 ag | CHO RD-HGA16 TAAR1, Fluo-8 calcium fluorescence; scaled: DMSO 0%, maximal phenethylamine 100% | activation, % at 3 µM | 2,400 tested, 82% active;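 active means activation above a cutoff set at the run's mean compound activation plus 3 SD, cut at about 39% in these data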
Ga16 nonsel ag: counter-screen for TAAR1 agonists: nonselective agonists in parental cells; shares compounds with TAAR1 ag; CHO-Ga16 parental, Fluo-8 calcium fluorescence; normalized to maximal ATP response, DMSO zero; 2,400 tested, 50% active; activation, % at 3 µM;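 active means activation above the run cutoff, the mean activation over all tested wells plus 3 SD, cut at about 12% in these data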;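 further: 0% = DMSO wells and 100% = maximal ATP response on the peak over basal ratio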
TAAR1 desensitize: human TAAR1 agonist that also desensitizes the receptor | shares compounds with TAAR1 ag | CHO RD-HGA16 hTAAR1, Fluo-8 calcium, beta-PEA response inhibition | inhibition, % at 3 µM | 2,400 tested, 46% active;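 active means inhibition above the run cutoff, the mean inhibition of all test compounds plus 3 SD, cut at about 49% in these data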;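 further: beta-PEA stimulus applied at its EC80; loss of beta-PEA calcium signal after compound pretreatment read as receptor desensitization; 0% = DMSO with beta-PEA at EC80 and 100% = DMSO alone without agonist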
Ga16 antag count: counter-screen for TAAR1 agonists: nonselective Ga16 antagonists | shares compounds with TAAR1 ag | CHO-Ga16 ATP-induced calcium, Fluo-8 fluorescence | inhibition, % at 3 µM | 2,400 tested, 39% active;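 active means inhibition above the plate's mean compound inhibition plus 3 SD, computed per plate, cut at about 22% in these data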;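 further: 0% = EC80 ATP with DMSO and 100% = DMSO wells without ATP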
An asterisk follows results filed as active; . = no result given.

SMILES	V1R ag counter	TAAR1 ag	OXTR agonist	TAAR1 antag	OXTR potentiate	TAAR1 ag conf	Ga16 nonsel ag	TAAR1 desensitize	Ga16 antag count
Cc1ccc(SC/C(O)=C(\C#N)c2nc3ccccc3n2C)cc1	2	52*	3	56*	-8	31	51*	19	53*
CC(C)(C)c1cc(C(=O)NNC(=O)Nc2ccccc2)n(Cc2ccccc2)n1	0	-2	-1	1	-1	.	.	.	.
CN(C)C(=O)c1cn(-c2ccccc2)nc1-c1cccs1	0	9	-1	5	-2	.	.	.	.
O=C(Nc1ccccc1F)c1coc(=O)c(Br)c1	0	5	0	-12	-2	.	.	.	.
O=C1NC(=S)CN1c1ccccc1	2	7	-1	-34	-2	.	.	.	.
COc1ccc(CC(=O)NC(=S)NNC(=O)COc2c(C)cccc2C)cc1	1	94*	5	53*	-4	93*	61*	64*	47*
O=C(NCCc1ccccc1)Nc1ccc(Cl)cc1	4	47*	1	37	-6	46*	21*	42	28*
CCc1ccccc1Nc1nc(-c2cccnc2)cs1	-1	1	-2	-14	-2	.	.	.	.
O=C(NCCc1ccccc1)c1nc2nc(-c3cccs3)cc(C(F)(F)F)n2n1	-1	84*	-3	84*	-6	91*	4	90*	18
CCOC(=O)/C(C#N)=C/C=C1/C=CC=CN1C	2	3	1	-14	-6	.	.	.	.
Cc1ccc(-c2nc(-c3ccncc3)no2)cc1	.	5	.	-28	.	.	.	.	.
CSc1ccc(Cn2c(C)c(C(=O)NCc3ccc(Cl)c(Cl)c3)sc2=O)cc1	.	1	.	19	.	.	.	.	.
N#Cc1c(-c2ccccc2Cl)cc(C2CC2)nc1N	30*	92*	36*	0	-8	100*	60*	38	16
CC1CCCC(C)N1C(=O)CNCc1ccc2c(c1)OCO2 (stereo not given)	1	71*	1	3	-9	23	5	-4	-5
COc1ccc(/C=N\NC(=O)c2ccccc2)cc1COc1ccccc1	1	5	2	32	-7	.	.	.	.
COc1ccccc1N1CCN(C(=O)CSc2nnc(C)n2C2CC2)CC1	0	0	0	-24	-4	.	.	.	.
N#C/C(=C\c1coc2ccc(O)cc2c1=O)C(=O)Nc1nc2ccccc2s1	308*	480*	257*	104*	-13	316*	295*	102*	95*
CCCOc1ccc(-c2c(C(=O)N/N=C/c3cccnc3)nnn2-c2nonc2N)cc1	5	5	1	-17	3	.	.	.	.
CC(=O)N1CCOc2ccc(S(=O)(=O)NCc3ccc(F)cc3)cc21	3	0	1	6	-9	.	.	.	.
CCOC(=O)C(NCc1ccc(OC)cc1)(NC(C)=O)C(F)(F)F (stereo not given)	0	-1	0	18	-9	.	.	.	.
O=C(NC(c1ccc(F)cc1)c1ccc2ccccc2n1)C1CCN(CCOc2ccc(Cl)cc2Cl)CC1 (stereo not given)	.	7	.	8	.	.	.	.	.
CCOc1ccc(NS(=O)(=O)c2ccc(C(=O)N3CC(C)OC(C)C3)cc2)cc1 (stereo not given)	51*	130*	58*	79*	-13	119*	91*	79*	40*
O=C(O)c1ccccc1-c1ccc(/C=C/c2cc(C(F)(F)F)[nH]c(=O)n2)o1	.	237*	.	33	.	69*	117*	25	28*
COc1ccccc1NC(=S)Nc1cccc2cnccc12	1	2	0	-5	4	.	.	.	.
CCCCc1cc(O)c(CCCC)c(O)c1	81*	113*	86*	102*	-25	130*	95*	106*	92*
SMILES	V1R ag counter	TAAR1 ag	OXTR agonist	TAAR1 antag	OXTR potentiate	TAAR1 ag conf	Ga16 nonsel ag	TAAR1 desensitize	Ga16 antag count
Cn1cc(CN2CCC(C(=O)NC(c3ccc(F)cc3)c3ccc4ccccc4n3)CC2)c2ccccc21 (stereo not given)	.	53*	.	52*	.	-4	32*	104*	52*
COc1ccc(C(=O)NNC(=S)NC(=O)c2ccco2)cc1	19	59*	18	13	-12	66*	39*	16	13
O=C(Nc1ccccc1)Nc1nncs1	0	.	1	.	-8	.	3	.	7
S=C(SSC(=S)N1CCOCC1)N1CCOCC1	.	56*	.	-4	.	54*	23*	11	10
CCOC(=O)c1ccc(S(=O)(=O)N2CCN(S(=O)(=O)CC)CC2)cc1	2	3	1	-19	-11	.	.	.	.
Cc1ccccc1OCCC(=O)OCC(=O)Nc1ccc(C)c(S(=O)(=O)N2CCCCC2)c1	.	5	.	32	.	.	.	.	.
Cc1nc(C(N)=O)c(N)n1CCc1ccccc1	1	98*	0	72*	2	70*	1	48	5
Cc1ccc(S(=O)(=O)N2CCCCC2)cc1C(=O)NCc1ccncc1	0	0	0	4	-13	.	.	.	.
COc1ccc(C(=O)NC(=S)NNC(=O)c2c(-c3ccccc3)noc2C)cc1OC	29*	68*	21*	-1	-17	70*	47*	24	11
O=C(NC1CCCC1)C(c1ccc(F)cc1)N(Cc1ccc(F)cc1)C(=O)c1ccn[nH]1 (stereo not given)	0	8	-1	9	-7	.	.	.	.
CCOc1ccc(NC(=O)N2CCc3ccccc3C2)cc1	0	51*	-2	-3	2	54*	0	12	12
CNc1ccccc1C(=O)OCC(=O)Nc1ccc2c(c1)OCO2	-1	3	-1	-5	-6	.	.	.	.
O=C(CN1CCN(c2ccccc2)CC1)Nc1ccccc1C(=O)NCCc1ccccc1	.	76*	.	88*	.	82*	7	75*	32*
COc1cccc(-c2c(C(=O)N/N=C/c3ccoc3)nnn2-c2nonc2N)c1	11	72*	17	-13	-7	129*	76*	40	14
CN(C)CCCN(C(=O)c1ccc(S(=O)(=O)N2CCc3ccccc32)cc1)c1nc2c(Cl)cccc2s1	1	34	1	20	-7	.	.	.	.
COC(=O)c1cccc(NC(=S)NCc2ccco2)c1	5	17	3	8	-8	.	.	.	.
